Measured values as given in ChEMBL document CHEMBL5678806, “NMS-P937, an orally available, specific small-molecule polo-like kinase 1 inhibitor with antitumor activity in solid and hematologic malignancies” (Mol Cancer Ther, 2012).
Calls of active or inactive are those of the source. The rule behind the calls is not given here.

What was measured:
[1] = biological target: Casein kinase 2 (Homo sapiens, UniProt P67870+P68400+P19784+Q8NEV1); test: Inhibition of CK2 (unknown origin) in presence of [gamma-33P]ATP; type: protein assay
[2] = system: ACHN; test: Antiproliferative activity against human ACHN cells assessed as inhibition of cell growth incubated for 72 hrs by cell-titer glo assay; type: functional, cell-based
Procedure, shortened: (§1)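 Cells seeded 10,000–30,000/cm² (adherent) or 100,000/mL (suspension) in medium with 10% fetal calf serum; after 24 h treated in duplicate with serial dilutions for 72 h. Viable cells read by CellTiter-Glo luminescence; IC50 from sigmoidal fit; at least two independent experiments.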

[3] = system: HL-60; test: Antitumor activity against human HL-60 cells xenografted in nu/nu mouse assessed as tumor growth inhibition at 60 mg/kg, po administered for 10 days relative to control; type: functional; settings: HL-60, 240 h, time 10 day, read-out: TGI
[4] = Antiproliferative activity against human GBM-0627-GFD cells assessed as inhibition of cell growth incubated for 72 hrs by cell-titer glo assay; type: functional, cell-based; procedure, shortened: as §1
[5] = biological target: Vascular endothelial growth factor receptor 3 (Homo sapiens, UniProt P35916); test: Inhibition of VEGFR3 (unknown origin) in presence of [gamma-33P]ATP
[6] = system: A2780; test: Induction of cell cycle arrest in human A2780 cells assessed as accumulation of cells in G2/M phase by measuring PLK1 phosphorylation on Thr210 incubated for 24 hrs by Western blotting analysis; type: functional, cell-based; settings: dose 0.02-0.2 µmol/L
Procedure, shortened: (§2)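 A2780 ovarian carcinoma cells treated 24 h with a range of concentrations, with DMSO and nocodazole controls. 20 µg protein extract separated by SDS-PAGE and immunoblotted with chemiluminescent detection. Probed for total and phospho-Thr210 PLK1, phospho-Ser10 histone H3, phospho-Thr199 NPM and phospho-Tyr15 CDK1. Total NPM, tubulin and total CDK1 served as loading controls.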

[7] = biological target: Serine/threonine-protein kinase tousled-like 2 (Homo sapiens, UniProt Q86UE8); test: Inhibition of TLK2 (unknown origin) in presence of [gamma-33P]ATP
[8] = biological target: Cyclin-dependent kinase 4/cyclin D1 (Homo sapiens, UniProt P11802); test: Inhibition of CDK4/CycD1 (unknown origin) in presence of [gamma-33P]ATP; type: protein-complex assay
[9] = system: SF-268; test: Antiproliferative activity against human SF-268 cells assessed as inhibition of cell growth incubated for 72 hrs by cell-titer glo assay; type: functional, cell-based; settings: SF-268, 72 h
Procedure, shortened: (§3)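 Cells from ATCC or ECACC, kept in supplier-recommended medium with 1% penicillin-streptomycin at 37°C, 5% CO₂. Seeded at 10,000–30,000/cm² (adherent) or 100,000/mL (nonadherent) in medium with 10% fetal calf serum. Dosed after 24 h in duplicate with serial dilutions. Viable cells read by CellTiter-Glo 72 h later. IC50 from sigmoidal fit. At least two independent experiments.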

[10] = biological target: Ribosomal protein S6 kinase beta-1 (Homo sapiens) (UniProt P23443); test: Inhibition of N-terminal His6-tagged recombinant p70S6K (1 to 421 residues) (unknown origin) expressed in baculovirus infected Sf21 cells assessed as residual activity at 1 uM relative to control
[11] = biological target: cGMP-dependent protein kinase 1 (Homo sapiens) (UniProt Q13976); test: Inhibition of N-terminal 6His-tagged recombinant, full-length human PKG1alpha expressed in baculovirus infected Sf21 cells assessed as residual activity at 0.1 uM relative to control
[12] = biological target: Cytoplasmic tyrosine-protein kinase BMX (Homo sapiens) (UniProt P51813); test: Inhibition of recombinant human Bmx assessed as residual activity at 0.1 uM relative to control
[13] = system: RO82-W-1; test: Antiproliferative activity against human RO82-W-1 cells assessed as inhibition of cell growth incubated for 72 hrs by cell-titer glo assay; type: functional, cell-based; settings: RO82-W-1, 72 h; procedure, shortened: as §3
[14] = system: IGROV-1; test: Antiproliferative activity against human IGROV-1 cells assessed as inhibition of cell growth incubated for 72 hrs by cell-titer glo assay; type: functional, cell-based; settings: IGROV-1, 72 h
Procedure, shortened: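 Cells seeded at 10,000–30,000/cm² (adherent) or 100,000/mL (nonadherent) in medium with 10% fetal calf serum; after 24 h, treated in duplicate with serial dilutions for 72 h. Viable cell number read by CellTiter-Glo luminescence; IC50 from sigmoidal fit; at least two independent experiments.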

[15] = biological target: Mitogen-activated protein kinase kinase kinase 9 (Homo sapiens) (UniProt P80192); test: Inhibition of N-terminal 6His-tagged recombinant human MLK1 (134 to 414 residues) expressed in baculovirus infected Sf21 cells assessed as residual activity at 0.1 uM relative to control
[16] = biological target: Serine/threonine-protein kinase STK11 (Homo sapiens) (UniProt Q15831); test: Inhibition of N-terminal 6His-tagged recombinant full-length human LKB1 expressed in Sf21 cells assessed as residual activity at 0.1 uM relative to control
[17] = system: UO-31; test: Antiproliferative activity against human UO-31 cells assessed as inhibition of cell growth incubated for 72 hrs by cell-titer glo assay; type: functional, cell-based; settings: UO-31, 72 h
[18] = system: COLO-741; test: Antiproliferative activity against human COLO-741 cells assessed as inhibition of cell growth incubated for 72 hrs by cell-titer glo assay; type: functional, cell-based; settings: COLO-741, 72 h; procedure, shortened: as §1
[19] = biological target: Tyrosine-protein kinase Mer (Homo sapiens) (UniProt Q12866); test: Inhibition of N-terminal GST-tagged recombinant human Mer (557 to 882 residues) expressed in baculovirus infected Sf21 cells assessed as residual activity at 1 uM relative to control
[20] = biological target: Protein kinase C beta type (Homo sapiens, UniProt P05771); test: Inhibition of N-terminal His6-tagged recombinant human PKCbetaI (2 to end) expressed in Sf21 cells assessed as residual activity at 0.1 uM relative to control
[21] = system: A2780; test: In vivo inhibition of PLK1 in human A2780 cells xenografted in nu/nu mouse assessed as decreased TCTP phosphorylation on Ser46 at 60 mg/kg, po administered for 2 hrs by immunohistochemistry analysis; type: functional, organism-based
[22] = system: A2780; test: Induction of cell cycle arrest in human A2780 cells assessed as accumulation of cells in G2/M phase by measuring Histone H3 phosphorylation on Ser10 incubated for 24 hrs by Western blotting analysis; type: functional, cell-based; settings: dose 0.02-0.2 µmol/L; procedure, shortened: as §2
[23] = system: NCI-H1975; test: Antiproliferative activity against human NCI-H1975 cells assessed as inhibition of cell growth incubated for 72 hrs by cell-titer glo assay; type: functional, cell-based; settings: NCI-H1975, 72 h; procedure, shortened: as §3
[24] = biological target: Calcium/calmodulin-dependent protein kinase type 1 (Homo sapiens) (UniProt Q14012); test: Inhibition of recombinant human CaMKI assessed as residual activity at 1 uM relative to control
[25] = biological target: Insulin-like growth factor 1 receptor (Homo sapiens) (UniProt P08069); test: Inhibition of N-terminal 6His-tagged recombinant human IGF-1R (959 to end residues) expressed in baculovirus infected Sf21 cells assessed as residual activity at 1 uM relative to control
[26] = system: NCI-H520; test: Antiproliferative activity against human NCI-H520 cells assessed as inhibition of cell growth incubated for 72 hrs by cell-titer glo assay; type: functional, cell-based; settings: NCI-H520, 72 h; procedure, shortened: as §3

Chain of Serine/threonine-protein kinase tousled-like 2 (Q86UE8 whole entry): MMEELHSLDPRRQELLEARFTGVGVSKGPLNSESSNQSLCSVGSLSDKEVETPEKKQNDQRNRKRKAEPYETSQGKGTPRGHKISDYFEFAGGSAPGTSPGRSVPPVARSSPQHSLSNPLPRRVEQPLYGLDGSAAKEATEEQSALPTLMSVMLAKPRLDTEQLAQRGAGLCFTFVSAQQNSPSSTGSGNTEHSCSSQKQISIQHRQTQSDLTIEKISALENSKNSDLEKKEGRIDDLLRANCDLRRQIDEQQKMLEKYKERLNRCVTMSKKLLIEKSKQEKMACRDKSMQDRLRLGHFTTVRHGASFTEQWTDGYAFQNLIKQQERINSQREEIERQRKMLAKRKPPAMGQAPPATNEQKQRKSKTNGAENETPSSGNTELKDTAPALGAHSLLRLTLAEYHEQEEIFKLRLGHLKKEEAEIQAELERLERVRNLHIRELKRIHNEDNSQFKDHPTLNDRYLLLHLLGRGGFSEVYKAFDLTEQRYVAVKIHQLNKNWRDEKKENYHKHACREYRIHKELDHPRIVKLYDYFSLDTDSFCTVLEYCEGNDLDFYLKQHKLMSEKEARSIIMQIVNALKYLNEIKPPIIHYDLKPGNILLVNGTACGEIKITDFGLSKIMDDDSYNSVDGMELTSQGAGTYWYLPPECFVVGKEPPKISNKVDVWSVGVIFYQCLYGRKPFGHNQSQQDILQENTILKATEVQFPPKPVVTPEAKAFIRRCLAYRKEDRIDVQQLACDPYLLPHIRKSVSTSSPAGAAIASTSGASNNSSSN
Chain of Cyclin-dependent kinase 4/cyclin D1 (P11802 whole entry): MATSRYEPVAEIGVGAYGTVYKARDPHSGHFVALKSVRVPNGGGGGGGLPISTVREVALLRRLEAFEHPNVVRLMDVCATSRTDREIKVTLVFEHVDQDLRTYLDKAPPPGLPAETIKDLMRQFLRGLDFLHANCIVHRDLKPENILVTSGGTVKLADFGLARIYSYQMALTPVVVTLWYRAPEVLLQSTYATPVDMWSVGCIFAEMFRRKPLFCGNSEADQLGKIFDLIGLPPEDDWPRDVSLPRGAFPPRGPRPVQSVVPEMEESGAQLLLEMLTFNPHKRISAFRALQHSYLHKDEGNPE
Chain of Cyclin-dependent kinase 4/cyclin D1 (P24385 whole entry, further chain): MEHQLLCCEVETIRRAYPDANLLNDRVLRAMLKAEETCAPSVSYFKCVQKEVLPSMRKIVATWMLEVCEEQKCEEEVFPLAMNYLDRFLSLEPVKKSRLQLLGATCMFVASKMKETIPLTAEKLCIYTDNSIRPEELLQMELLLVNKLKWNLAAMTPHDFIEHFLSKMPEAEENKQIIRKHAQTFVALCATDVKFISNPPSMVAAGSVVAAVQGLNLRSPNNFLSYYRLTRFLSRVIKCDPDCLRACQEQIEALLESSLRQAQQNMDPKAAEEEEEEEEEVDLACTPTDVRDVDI
Chain of Calcium/calmodulin-dependent protein kinase type 1 (Homo sapiens) (Q14012 whole entry, looked up): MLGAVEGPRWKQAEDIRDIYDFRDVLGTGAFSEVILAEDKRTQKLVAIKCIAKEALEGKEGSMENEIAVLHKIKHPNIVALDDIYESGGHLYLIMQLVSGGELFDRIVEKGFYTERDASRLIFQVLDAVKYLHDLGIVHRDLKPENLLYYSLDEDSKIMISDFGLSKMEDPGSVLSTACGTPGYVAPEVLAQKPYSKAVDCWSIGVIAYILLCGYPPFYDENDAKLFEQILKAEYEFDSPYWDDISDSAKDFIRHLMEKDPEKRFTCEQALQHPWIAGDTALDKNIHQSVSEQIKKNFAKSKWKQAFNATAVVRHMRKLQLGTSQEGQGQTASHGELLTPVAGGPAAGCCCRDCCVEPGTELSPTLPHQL
Chain of Ribosomal protein S6 kinase beta-1 (Homo sapiens) (P23443 whole entry, looked up, the tested form may be a part): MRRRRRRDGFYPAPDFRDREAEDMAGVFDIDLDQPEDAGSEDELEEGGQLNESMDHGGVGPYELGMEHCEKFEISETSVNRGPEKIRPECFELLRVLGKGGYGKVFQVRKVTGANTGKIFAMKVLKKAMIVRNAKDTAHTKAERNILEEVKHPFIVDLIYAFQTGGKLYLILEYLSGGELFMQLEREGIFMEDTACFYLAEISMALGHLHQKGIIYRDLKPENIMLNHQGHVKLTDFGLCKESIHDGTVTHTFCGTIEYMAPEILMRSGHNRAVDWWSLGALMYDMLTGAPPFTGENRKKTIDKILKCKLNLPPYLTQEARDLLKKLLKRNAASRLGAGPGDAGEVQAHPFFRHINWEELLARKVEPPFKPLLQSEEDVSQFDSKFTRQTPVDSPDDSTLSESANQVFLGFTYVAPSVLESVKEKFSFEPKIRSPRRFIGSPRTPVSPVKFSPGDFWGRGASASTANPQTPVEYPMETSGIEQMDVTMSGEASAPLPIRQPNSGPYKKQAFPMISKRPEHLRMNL
Chain of Tyrosine-protein kinase Mer (Homo sapiens) (Q12866 whole entry, the tested form may be a part): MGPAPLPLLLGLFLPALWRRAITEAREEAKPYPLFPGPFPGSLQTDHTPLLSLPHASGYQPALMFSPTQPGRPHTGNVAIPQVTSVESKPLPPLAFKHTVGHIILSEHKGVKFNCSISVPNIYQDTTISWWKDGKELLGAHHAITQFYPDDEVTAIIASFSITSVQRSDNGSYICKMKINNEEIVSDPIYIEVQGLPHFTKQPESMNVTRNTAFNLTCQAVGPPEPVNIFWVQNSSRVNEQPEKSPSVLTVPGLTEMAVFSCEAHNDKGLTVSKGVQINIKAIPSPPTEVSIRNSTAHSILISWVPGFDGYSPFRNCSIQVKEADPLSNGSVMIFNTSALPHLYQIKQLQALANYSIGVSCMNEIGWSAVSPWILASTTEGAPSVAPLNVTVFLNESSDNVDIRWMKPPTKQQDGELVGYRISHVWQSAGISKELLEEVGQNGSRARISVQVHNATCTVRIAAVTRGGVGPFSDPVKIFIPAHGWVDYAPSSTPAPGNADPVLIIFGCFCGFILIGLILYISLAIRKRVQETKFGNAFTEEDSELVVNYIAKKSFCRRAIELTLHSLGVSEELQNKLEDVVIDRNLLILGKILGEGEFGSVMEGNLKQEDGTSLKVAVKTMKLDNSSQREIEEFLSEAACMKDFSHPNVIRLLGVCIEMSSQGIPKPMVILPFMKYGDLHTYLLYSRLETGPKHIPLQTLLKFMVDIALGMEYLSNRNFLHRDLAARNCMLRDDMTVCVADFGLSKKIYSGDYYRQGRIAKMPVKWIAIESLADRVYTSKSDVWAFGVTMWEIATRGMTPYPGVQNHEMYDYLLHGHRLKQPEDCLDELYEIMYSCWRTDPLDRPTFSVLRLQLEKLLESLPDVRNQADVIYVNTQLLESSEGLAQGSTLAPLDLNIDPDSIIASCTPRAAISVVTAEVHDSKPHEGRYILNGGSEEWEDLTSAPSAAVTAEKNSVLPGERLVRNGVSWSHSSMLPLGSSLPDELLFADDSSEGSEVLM
Chain of Cytoplasmic tyrosine-protein kinase BMX (Homo sapiens) (P51813 whole entry): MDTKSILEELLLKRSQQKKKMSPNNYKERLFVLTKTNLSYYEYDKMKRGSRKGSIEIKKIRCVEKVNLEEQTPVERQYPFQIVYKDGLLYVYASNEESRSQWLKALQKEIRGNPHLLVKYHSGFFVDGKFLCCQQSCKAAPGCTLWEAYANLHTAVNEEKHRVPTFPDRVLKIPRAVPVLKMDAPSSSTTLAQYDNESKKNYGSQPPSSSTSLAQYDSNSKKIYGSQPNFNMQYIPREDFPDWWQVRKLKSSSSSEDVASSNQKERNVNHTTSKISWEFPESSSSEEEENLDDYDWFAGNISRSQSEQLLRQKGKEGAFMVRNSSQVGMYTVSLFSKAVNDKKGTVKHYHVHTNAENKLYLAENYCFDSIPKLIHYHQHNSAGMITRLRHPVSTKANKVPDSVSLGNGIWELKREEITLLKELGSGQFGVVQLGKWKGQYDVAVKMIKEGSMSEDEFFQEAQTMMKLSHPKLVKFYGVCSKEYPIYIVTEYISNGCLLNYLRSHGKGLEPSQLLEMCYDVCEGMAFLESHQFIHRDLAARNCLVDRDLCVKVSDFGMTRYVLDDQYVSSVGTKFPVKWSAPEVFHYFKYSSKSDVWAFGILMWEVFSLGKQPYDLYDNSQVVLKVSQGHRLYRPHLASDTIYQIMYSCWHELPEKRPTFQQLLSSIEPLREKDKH
Chain of Serine/threonine-protein kinase STK11 (Homo sapiens) (Q15831 whole entry): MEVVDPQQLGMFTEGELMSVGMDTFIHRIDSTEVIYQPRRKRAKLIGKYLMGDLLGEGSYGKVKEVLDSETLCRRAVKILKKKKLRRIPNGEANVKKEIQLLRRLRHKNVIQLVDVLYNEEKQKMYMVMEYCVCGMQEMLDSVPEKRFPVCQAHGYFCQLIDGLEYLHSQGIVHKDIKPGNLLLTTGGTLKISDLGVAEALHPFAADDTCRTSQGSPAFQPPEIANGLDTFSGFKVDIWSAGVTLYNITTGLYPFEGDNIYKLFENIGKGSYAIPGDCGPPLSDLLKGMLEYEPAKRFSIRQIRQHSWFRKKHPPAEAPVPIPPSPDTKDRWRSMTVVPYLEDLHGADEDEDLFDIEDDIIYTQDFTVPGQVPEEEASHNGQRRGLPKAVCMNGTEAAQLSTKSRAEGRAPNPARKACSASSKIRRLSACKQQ

## CN1CCN(c2ccc(OC(F)(F)F)c(Nc3ncc4c(n3)-c3c(c(C(N)=O)nn3CCO)CC4)c2)CC1 [ONVANSERTIB]
[1]
  IC50: 826 nM
[2]
  IC50: 429 nM
[3]
  inhibition in vivo at 60 mg/kg: 98%
[4]
  IC50: 56 nM
[5]
  IC50: > 10000 nM
[6]
  Activity: Dose-Dependent Effect
[7]
  IC50: > 10000 nM
[8]
  IC50: > 10000 nM
[9]
  IC50: 90 nM
[10]
  Activity: 76%
[11]
  Activity: 113%
[12]
  Activity: 83%
[13]
  IC50: 837 nM
[14]
  IC50: 54 nM
[15]
  Activity: 93%
[16]
  Activity: 113%
[17]
  IC50: 1130 nM
[18]
  IC50: 108 nM
[19]
  Activity: 64%
[20]
  Activity: 85%
[21]
  inhibition: Active
[22]
  Activity: Dose-Dependent Effect
[23]
  IC50: 398 nM
[24]
  Activity: 87%
[25]
  Activity: 114%
[26]
  IC50: 73 nM
